The structures appear in SMILES notation. ≈ marks a conversion by molar mass, not a printed value.

Holding throughout (format): functional
For one assay, the system named is Haemophilus influenzae. Put plainly: In vitro antimicrobial activity against Haemophilus influenzae.
The test system of another assay is Staphylococcus aureus. Put plainly: In vitro antimicrobial activity against Staphylococcus aureus X1.
In assay [1] the test system is Streptococcus pyogenes. As to the kind of experiment: Anti microbial activity against Streptococcus pyogenes.
Assay [2] relates to Streptococcus pyogenes. As to the kind of experiment: In vivo effective dose against experimental infections in rodent caused by Streptococcus pyogenes C203 when administered sc.
Assay [3] deals with Streptococcus pyogenes. As to the kind of experiment: Activity against Streptococcus pyogenes C203 when administered orally. Particulars: po. An outline of the steps: (§1)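 Mouse protection test: infected mice were dosed twice, at 1 and 5 h postinfection, either subcutaneously or orally. […] The result is expressed as ED50 in mg/kg × 2.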
In assay [4] the test system is Streptococcus pyogenes. Put plainly: Activity against Streptococcus pyogenes C203 when administered sc. A digest of the protocol:
as §1

Another assay relates to Streptococcus pneumoniae. Put plainly: In vitro antimicrobial activity against Streptococcus pneumoniae.
The test system of assay [5] is Staphylococcus epidermidis. Put plainly: In vitro antimicrobial activity against Staphylococcus epidermidis EPI1.
In assay [6] the test system is Streptococcus pyogenes. As to the kind of experiment: In vitro antimicrobial activity against Streptococcus pyogenes C203.
Assay [7] has as its system Streptococcus pyogenes. As to the kind of experiment: In vivo effective dose against experimental infections in rodent caused by Streptococcus pyogenes C203 when administered orally. Conditions: po.

In the case of `CC[C@H]1OC(=O)C[C@@H](O)[C@H](C)[C@@H](O[C@@H]2O[C@H](C)[C@@H](O[C@H]3C[C@@](C)(O)[C@@H](O)[C@H](C)O3)[C@H](N(C)C)[C@H]2O)[C@@H](C)C[C@@H](C)C(=O)/C=C/C(C)=C/[C@@H]1CO[C@@H]1O[C@H](C)[C@@H](O)[C@@H](OC)[C@H]1OC` [DEFORMYLTYLOSIN], the MIC with Haemophilus influenzae amounted to 128 µg/mL (≈ 144 µM); against Staphylococcus aureus, 0.5 µg/mL (≈ 0.563 µM); in the assay on Streptococcus pyogenes [1], 1 µg/mL (≈ 1.13 µM); in the assay on Streptococcus pneumoniae, 32 µg/mL (≈ 36 µM); in [5], 1 µg/mL (≈ 1.13 µM); in the assay with Streptococcus pyogenes [6], 1 µg/mL (≈ 1.13 µM). Further, the ED50 (commonly the dose at which the effect has come halfway, by size or by number of responders) with Streptococcus pyogenes [2] worked out at 2 mg/kg; in the assay on Streptococcus pyogenes [3], 12 mg/kg; in the assay on Streptococcus pyogenes [4], 2 mg/kg; in the assay on Streptococcus pyogenes [7], 12 mg/kg.
